Measurements from ChEMBL document CHEMBL4354812, “N-Benzyl/Aryl Substituted Tryptanthrin as Dual Inhibitors of Indoleamine 2,3-Dioxygenase and Tryptophan 2,3-Dioxygenase” (J Med Chem, 2019).
Active and inactive are the calls of the source. The rule behind the calls is not given here.

How the values were obtained:
[1] = target: T1, Indoleamine 2,3-dioxygenase 2 (Homo sapiens) (UniProt Q6ZQW0); assay: Binding affinity to human IDO2 assessed as change in spectral signal at 200 uM by CPMG NMR spectrometry analysis
T1 sequence (whole entry): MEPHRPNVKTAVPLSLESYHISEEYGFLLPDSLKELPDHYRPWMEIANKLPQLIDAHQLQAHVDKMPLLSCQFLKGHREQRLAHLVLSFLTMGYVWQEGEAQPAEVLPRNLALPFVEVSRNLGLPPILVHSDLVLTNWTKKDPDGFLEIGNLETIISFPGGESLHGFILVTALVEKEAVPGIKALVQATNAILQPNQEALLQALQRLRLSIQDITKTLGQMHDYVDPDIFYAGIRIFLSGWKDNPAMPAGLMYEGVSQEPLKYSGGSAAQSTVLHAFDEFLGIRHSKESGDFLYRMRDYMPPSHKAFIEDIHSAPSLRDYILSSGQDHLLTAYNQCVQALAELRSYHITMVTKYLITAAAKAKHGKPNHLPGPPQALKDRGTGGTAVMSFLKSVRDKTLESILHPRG

[2] = target: T2, Tryptophan 2,3-dioxygenase (Homo sapiens, UniProt P48775); assay: Binding affinity to human TDO assessed as change in spectral signal at 200 uM by CPMG NMR spectrometry analysis
[3] = target: T2, Tryptophan 2,3-dioxygenase; assay: Binding affinity to human TDO at 200 uM by STD NMR spectrometry analysis
[4] = organism: Homo sapiens; assay: Inhibition of IDO1/TDO in IFNgamma-treated human HeLa cells assessed as T cell proliferation at 40 nM measured after 2 days in presence of IL-2, anti-CD3 and IFN-gamma by CFSE dye based flow cytometry analysis (reference value: 11.7 %); parameters: scale not given: the % may be the effect or the level left
Procedure, shortened: (§1)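 CFSE-labelled human PBMC lymphocytes (1 × 10⁶/well) were cocultured with HeLa cells (2 × 10⁵/well), a 5:1 ratio, in 150 U/mL IL-2, 100 ng/mL anti-CD3 and 60 ng/mL IFN-γ. Compound was tested at 40 nM, 200 nM, 500 nM or 1 μM. Proliferation was read by flow cytometry after 2 days, three independent experiments.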

[5] = organism: Homo sapiens; assay: Inhibition of IDO1/TDO in IFNgamma-treated human HeLa cells assessed as T cell proliferation at 500 nM measured after 2 days in presence of IL-2, anti-CD3 and IFN-gamma by CFSE dye based flow cytometry analysis (reference value: 11.7 %); parameters: scale not given: the % may be the effect or the level left; procedure, shortened: as §1
[6] = test system: Mus musculus; assay: (§2) In vivo inhibition of IDO1/2/TDO in C57BL/6 mouse assessed as decrease in LPS-stimulated kynurenine pathway by measuring increase in serum tryptophan level at 60 mg/kg, ig pretreated for 24 hrs with Escherichia coli LPS followed by compound treatment measured at 12 hrs post-treatment by HPLC analysis; type: functional, organism-based
Procedure, shortened: (§3)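 C57BL/6 mice were given ip saline or E. coli LPS 5 mg/kg. 24 h later they received ig 60 mg/kg compound or 0.5% CMC-Na. Blood was taken at 1, 6, 12, 24 and 30 h after dosing. Serum Trp and Kyn were measured by HPLC and the Kyn/Trp ratio calculated. n = 3–5 mice/group.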

[7] = test system: Mus musculus; assay: as §2, with “24” for “12”; type: functional, organism-based; procedure, shortened: as §3
[8] = test system: Mus musculus; assay: as §2, with “decrease in ratio of kynurenine to tryptophan level” for “increase”, “serum” for “serum tryptophan level”, “24” for “12”; type: functional, organism-based; procedure, shortened: as §3
[9] = test system: Rattus norvegicus; assay: In vivo inhibition of IDO1/2/TDO in Sprague-Dawley rat assessed as increase in tryptophan level in lung at 30 mg/kg, ig administered as single dose by LC-MS analysis; type: functional, organism-based
Procedure, shortened: (§4)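 Naive SD rats received a single ig dose of 30 mg/kg in 0.5% CMC-Na, with vehicle as control. Lungs were dissected and Trp and Kyn quantified by LC–MS, with the Kyn/Trp ratio calculated. n = 3–4 rats/group.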

[10] = test system: Rattus norvegicus; assay: In vivo inhibition of IDO1/2/TDO in Sprague-Dawley rat assessed as decrease in kynurenine level in lung at 30 mg/kg, ig administered as single dose by LC-MS analysis; type: functional, organism-based; procedure, shortened: as §4
[11] = test system: Lewis lung carcinoma cell line; assay: Antitumor activity against mouse LLC cells implanted in C57BL/6 mouse assessed as tumor regression at 45 mg/kg, po qd administered for 2 weeks and measured post-treatment; type: functional, organism-based
Procedure, shortened: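 Tumor cells (LLC, or H22 ascites cells after two intraperitoneal passages in Kunming mice) injected sc into the right forelimb at 2 × 10⁶ per mouse, in female 6–8-week C57BL/6 or Kunming mice. Oral dosing once daily began at 5 mm tumor diameter and continued 2 weeks. Vehicle was 0.5% CMC-Na. Volume was read by caliper every 2 days as long × short²/2. Tumors were weighed at sacrifice. n = 9–10/group.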

[12] = test system: Mus musculus; assay: In vivo blockade of kynurenine pathway in C57BL/6 mouse implanted with mouse LLC cells assessed as decrease in kynurenine/tryptophan ratio in tumor at 45 mg/kg, po qd for 2 weeks by LC-MS analysis; type: functional, organism-based
Procedure, shortened: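 LLC tumor-bearing C57BL/6 mice received oral dosing once daily in 0.5% CMC-Na for 2 weeks. Tumors were dissected and Trp and Kyn measured by LC–MS on a C18 column with acetonitrile/0.1% formic acid gradient (5–80%), positive ion mode, m/z 205 (Trp) and 209 (Kyn), metronidazole internal standard. Kyn/Trp ratio calculated. n = 4–6/group.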

[13] = test system: Mus musculus; assay: In vivo blockade of kynurenine pathway in Kunming mouse implanted with mouse H22 cells assessed as decrease in kynurenine/tryptophan ratio in serum at 45 mg/kg, po qd for 2 weeks by HPLC analysis; type: functional, organism-based
Procedure, shortened: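 H22 tumor-bearing Kunming mice received oral dosing once daily in 0.5% CMC-Na for 2 weeks. Serum Trp and Kyn were measured by HPLC on a C18 column with 15 mM sodium acetate (pH 3.6) containing 4% acetonitrile, UV detection at 280 and 360 nm. Kyn/Trp ratio calculated. n = 9–10/group.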

T2 sequence (P48775 whole entry, looked up): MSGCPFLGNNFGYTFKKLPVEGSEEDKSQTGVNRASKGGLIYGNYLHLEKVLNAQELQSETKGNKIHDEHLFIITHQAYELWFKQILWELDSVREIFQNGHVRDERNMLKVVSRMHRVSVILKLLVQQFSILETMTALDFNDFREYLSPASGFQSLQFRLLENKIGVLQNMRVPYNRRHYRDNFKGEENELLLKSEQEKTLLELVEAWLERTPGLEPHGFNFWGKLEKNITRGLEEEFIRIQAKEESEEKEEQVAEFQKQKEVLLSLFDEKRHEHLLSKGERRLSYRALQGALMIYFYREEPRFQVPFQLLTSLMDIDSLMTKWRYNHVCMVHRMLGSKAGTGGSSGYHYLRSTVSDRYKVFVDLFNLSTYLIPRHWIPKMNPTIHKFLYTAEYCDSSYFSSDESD

Activity [1]: Active | Activity [2]: Active | Activity [3]: Active | Activity [4]: 37.2% | Activity [5]: 51.4%
Compound: CN1CCN(Cc2ccc3nc4n(c(=O)c3c2)-c2ccc(F)cc2C4=O)CC1
inhibition [6]: Active | inhibition [7]: Active | inhibition [8]: Active | inhibition [9]: Active | inhibition [10]: Active | Activity [11]: inactive | Activity [12]: Active | Activity [13]: Active
